# MEKK2 WT-MEK5 = modulators of MEK5 binding to wildtype MEKK2, primary screen, biochemical, multiplex bead flow cytometry, Alexa488-MEK5. Mitogen-activated protein kinase kinase kinase 2 (Homo sapiens), Q9Y2U5. Alexa488-MEK5 binding to MEKK2 WT; actives lie on both sides. binding response (% of control), % at 10 µM. 290,000 compounds, 1.1% hits. AID 1531, 2009; in the data active = binding response below about 67% or above about 130%
# MEKK2mut PB1 HTS = MEK5 binding signal on mutant MEKK2 PB1, primary screen, biochemical, multiplex bead flow cytometry, Alexa488-MEK5 | Alexa488-MEK5 binding to MEKK2 mutant | percent response, % at 10 µM | 290,000 compounds, 0.35% hits | AID 1530, 2009; in the data active = percent response above about 24%, passing the limit was not always enough
# MEKK3 PB1 HTS = modulators of MEKK3-MEK5 PB1 binding, primary screen, biochemical, wildtype MEKK3, multiplex bead flow cytometry, Alexa488-MEK5 | Mitogen-activated protein kinase kinase kinase 3 (Homo sapiens), Q99759 | 290,000 compounds, 1.4% hits | bead-based flow cytometry, Alexa488-MEK5 binding to MEKK3; actives lie on both sides; 0 = blocked by unlabeled MEK5, 100 = vehicle | binding response (% of control), % at 10 µM;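 active = binding response more than 3 SD above or below the average of its plate-row segment, actives on both sides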;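 also: Alexa488 bead fluorescence after subtracting the streptavidin-only scavenger bead signal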
# Target sequence (Q99759 whole entry, looked up): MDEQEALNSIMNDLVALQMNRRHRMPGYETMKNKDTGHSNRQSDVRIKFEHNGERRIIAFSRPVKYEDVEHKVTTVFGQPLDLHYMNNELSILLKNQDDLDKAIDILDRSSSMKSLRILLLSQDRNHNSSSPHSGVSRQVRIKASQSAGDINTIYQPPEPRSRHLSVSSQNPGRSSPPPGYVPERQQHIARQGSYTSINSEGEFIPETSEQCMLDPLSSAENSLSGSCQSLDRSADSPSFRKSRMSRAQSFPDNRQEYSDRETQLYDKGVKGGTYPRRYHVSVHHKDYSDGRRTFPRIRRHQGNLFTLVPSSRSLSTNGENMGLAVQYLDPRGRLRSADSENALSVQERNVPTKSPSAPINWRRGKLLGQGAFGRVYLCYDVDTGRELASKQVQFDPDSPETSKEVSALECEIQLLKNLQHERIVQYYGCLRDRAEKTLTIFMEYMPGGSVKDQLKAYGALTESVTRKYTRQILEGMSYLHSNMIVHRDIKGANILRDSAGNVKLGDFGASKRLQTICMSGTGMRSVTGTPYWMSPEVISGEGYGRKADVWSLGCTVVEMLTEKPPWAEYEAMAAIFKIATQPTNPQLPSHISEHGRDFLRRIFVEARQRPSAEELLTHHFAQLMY
# IMP-1 inh = IMP-1 metallo-beta-lactamase inhibitors, primary screen, biochemical, epi-absorbance readout, Pseudomonas aeruginosa enzyme; metallo-beta-lactamase IMP-1 (Pseudomonas aeruginosa); purified IMP-1, nitrocefin hydrolysis, epi-absorbance fluorescence; inhibition, % at 5.6 µM; 290,000 compounds, 0.45% hits; AID 1556, 2009;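 active = inhibition above the mean plus 3 SD of all compounds in the same screening run, cut at about 4.5% in these data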
#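 System: purified recombinant IMP-1 beta-lactamase. Medium: Zinc- and detergent-supplemented HEPES buffer, pH 7.1. Compound: one 5.6 µM dose […]. Schedule: 15 min preincubation plus 25 min reaction at 25 °C. Technique: Epi-absorbance fluorescence, 480 nm excitation, 530 nm emission.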
# VIM-2 inhibitor = VIM-2 metallo-beta-lactamase inhibitors, primary screen, biochemical, epi-absorbance readout, Pseudomonas aeruginosa enzyme. purified VIM-2, nitrocefin hydrolysis, epi-absorbance fluorescence. inhibition, % at 5.6 µM. 290,000 compounds, 0.89% hits;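 active = inhibition above the mean of all tested compounds plus 3 SD, cutoff set per screening run, cut at about 7.5% in these data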;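 also: red hydrolysis product quenches plate fluorescence so inhibitors raise well fluorescence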
# MEKK2wt confirm = modulators of MEK5 binding to wildtype MEKK2, confirmation, biochemical, single concentration, multiplex bead flow cytometry | shares compounds with MEKK3 PB1 HTS | Alexa488-MEK5 binding to MEKK2 WT; actives lie on both sides | binding response (% of control), % at 10 µM | 5,900 compounds, 2.4% hits; in the data active = binding response below about 16% or above about 210%; inactive = in between
# MEKK2mut confirm = mutant MEKK2 PB1-MEK5 binding signal retest – biochemical, single concentration, multiplex bead flow cytometry, confirmation. 5,900 compounds, 2% hits. shares compounds with MEKK3 PB1 HTS. percent response, % at 10 µM. Alexa488-MEK5 binding to MEKK2 mutant. AID 1893, 2009; in the data active = percent response mostly above about 71%, no sharp cut-off; inactive = mostly below about 38%;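 also: higher means compound restores mutant binding toward wildtype level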
# MEKK3 confirm = MEKK3 wild-type PB1 binding to MEK5, inhibitors, confirmation, biochemical, bead multiplex flow cytometry, single concentration, wildtype. shares compounds with MEKK3 PB1 HTS. Alexa488-MEK5 binding to MEKK3; active compounds read low. binding response (% of control), % at 10 µM. 5,900 compounds, 1.8% hits. AID 1894, 2009;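 active = binding response below 72% of control, or above a set upper limit, though filed actives all read lower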;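 also: lower values mean stronger disruption of MEK5 binding to MEKK3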
# A number is an active result; – = inactive; ? = inconclusive; · = no result given; [ ] = dose if it differs, or a comment. Sampled rows, rich in hits. Any-hit rate of the full collection: about 3.4%.
SMILES,MEKK2 WT-MEK5,MEKK2mut PB1 HTS,MEKK3 PB1 HTS,IMP-1 inh,VIM-2 inhibitor,MEKK2wt confirm,MEKK2mut confirm,MEKK3 confirm
COc1ccc(/C=N/n2cnc3c([nH]c4ccc(C)cc43)c2=O)cc1CN1CCCC1,159.0,–,132.0,–,–,–,–,–
CCCOc1ccc(C2=NNC(c3cccs3)=Nc3ccc(OC)cc32)cc1,–,–,141.0,–,–,–,–,–
CCn1c2ccccc2c2cc(NC(C)=O)ccc21,–,–,–,–,–,·,·,·
C=CCn1c(-c2ccccc2)c[nH]c1=S,–,–,124.0,–,–,–,–,–
O=C(Nc1ccccc1)c1ccc(S(=O)(=O)N2CCOCC2)cc1,135.0,–,136.0,–,–,–,–,–
COc1ccc(S(=O)(=O)NC(C)CCc2ccccc2)cc1 (stereo not drawn),–,–,–,–,–,·,·,·
Cc1ccc(/C=N/NC(=O)c2ccoc2C)o1,–,–,130.0,–,–,–,–,–
Cc1ccc(S(=O)(=O)c2cc3c(=O)n4ccccc4nc3n(C)c2=N)cc1C,–,–,–,–,–,·,·,·
CCOC(=O)CC(NC(=O)c1cc2cc(Cl)cc(Cl)c2oc1=O)c1cccc([N+](=O)[O-])c1 (stereo not drawn),–,–,53[inhibitor],–,–,–,–,–
CCCC1Cc2c(sc(N)c2C#N)CO1 (stereo not drawn),–,–,–,–,–,·,·,·
Cc1nn(-c2ccccc2)c(N2CCCC2)c1/C=N/NC(=O)C1CC1,·,·,·,–,–,·,·,·
O=C(CN1CCCCCC1)N1c2ccccc2Sc2ccccc21,–,–,–,–,–,·,·,·
COCc1ccc(CN2CCC(C(=O)Nc3cccc(-c4cccc(Cl)c4)c3)CC2)o1,177,25,–,–,–,–,–,–
COc1ccc(-c2csc(N(CCCN(C)C)C(=O)c3ccccc3F)n2)cc1,–,–,–,–,–,·,·,·
CCn1cc(C(=O)O)c(=O)c2cc(F)c(N3CCN(C(=S)NC(=O)c4ccc(Br)cc4)CC3)cc21,–,54,59[inhibitor],–,–,-1.0[inhibitor],–,–
S=C(Nc1ccccc1)Nc1cc(Cl)ccc1Oc1ccccc1,–,–,123,–,–,–,–,–
C#CCOCCOCCOCCNc1nc(N2CCN(C(=O)[C@H]([C@@H](C)CC)n3cc(CCCN=C(N)N)nn3)CC2)nc(N2CCN(C(=O)[C@H](CCCCN)n3cc(CCCC)nn3)CC2)n1,172,–,–,–,–,–,–,–
CN(Cc1ccccc1)S(=O)(=O)c1ccc2c(c1)n(C)c(=O)c(=O)n2C,–,–,130,–,–,–,–,–
CCOC(=O)c1ccc2c(c1)nc(COc1ccc3ccccc3c1)n2CC,–,–,–,–,–,·,·,·
C#CCOCCOCCOCCNc1nc(N2CCN(C(=O)[C@H](CCC(=O)O)n3cc(C(N)Cc4ccc(O)cc4)nn3)CC2)nc(N2CCN(C(=O)[C@H](Cc3ccc(O)cc3)n3cc(C(N)CC(C)C)nn3)CC2)n1 (stereo partly drawn),?,–,–,·,·,·,·,·
O=C(Nc1ccc(Cl)cn1)c1ccc2c(Cl)c3c(nc2c1)CCC3,47.0[inhibitor],–,40.0[inhibitor],–,–,–,–,70.0
Cc1nccn1-c1c2c(c(C#N)c3nc4ccccc4n13)CCC2,–,–,–,·,·,·,·,·

# Bioassay records deposited in PubChem by several laboratories.
